Reference: ChEMBL document CHEMBL4177543, “Biseokeaniamides A, B, and C, Sterol O-Acyltransferase Inhibitors from an Okeania sp. Marine Cyanobacterium” (J Nat Prod, 2017)
pIC50: −log10 of the molar value. Activity calls are given as the source filed them. No cut-off for these calls is given here. Non-standard residues stand in square brackets, D forms with d. Residues, ends and D or L forms follow the SMILES beside them. *: point of attachment. NMeF = CN[C@@H](Cc1ccccc1)C(=O)O; NMeV = CN[C@H](C(=O)O)C(C)C; Butyryl = CCCC(=O)*; X1 = CN(Cc1nccs1)*

Tests used:
[1] = system: HeLa; test: Growth inhibition of human HeLa cells incubated for 72 hrs by MTT assay; assay type: functional, cell-based
Summary of the method: (§1)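 HeLa (DMEM) or HL60 (RPMI) cells, 10% heat-inactivated FBS, 37 °C, 5% CO2. HeLa seeded 2 × 10^4 cells/well and cultured overnight; HL60 seeded 1 × 10^5 cells/well. Exposed to a range of concentrations for 72 h; proliferation read by MTT; IC50 reported.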

[2] = system: HL-60; test: Growth inhibition of human HL60 cells incubated for 72 hrs by MTT assay; assay type: functional, cell-based; settings: HL-60, 72 h; summary of the method: as §1
[3] = molecular target: T1, Sterol O-acyltransferase 1 (Chlorocebus aethiops, UniProt O77760); test: Inhibition of African green monkey SOAT1 expressed in CHO cells assessed as reduction in neutral lipid synthesis incubated for 6 hrs using [1-14C]oleic acid by thin-layer chromatography; assay type: cell-based
T1 sequence (O77760 whole entry): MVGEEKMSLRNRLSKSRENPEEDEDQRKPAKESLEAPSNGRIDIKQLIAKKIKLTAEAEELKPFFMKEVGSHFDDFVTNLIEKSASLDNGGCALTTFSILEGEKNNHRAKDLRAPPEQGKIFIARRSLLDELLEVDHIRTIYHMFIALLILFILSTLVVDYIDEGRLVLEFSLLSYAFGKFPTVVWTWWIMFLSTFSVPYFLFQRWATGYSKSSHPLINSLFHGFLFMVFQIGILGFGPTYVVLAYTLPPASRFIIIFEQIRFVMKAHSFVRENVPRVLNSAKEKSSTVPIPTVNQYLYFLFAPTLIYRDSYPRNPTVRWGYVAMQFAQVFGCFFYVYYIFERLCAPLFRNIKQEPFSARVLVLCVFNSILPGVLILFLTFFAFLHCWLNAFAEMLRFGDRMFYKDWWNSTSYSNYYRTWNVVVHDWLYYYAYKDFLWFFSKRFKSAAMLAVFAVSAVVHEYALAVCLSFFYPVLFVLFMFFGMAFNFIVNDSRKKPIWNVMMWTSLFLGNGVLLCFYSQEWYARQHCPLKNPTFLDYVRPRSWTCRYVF
Summary of the method: (§2)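 CHO cells stably expressing monkey SOAT1 or SOAT2 in Ham's F-12 with 10% FBS, plated 1.25 × 10^5 cells/well, recovered overnight, ≥80% confluent. Sample added from 0–1 mg/mL MeOH stocks together with [1-14C]oleic acid (1 nmol) for 6 h at 37 °C. Lipids Bligh–Dyer extracted and separated by TLC; [14C]cholesteryl ester quantified vs control. IC50 from duplicated experiments.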

[4] = molecular target: T2, Sterol O-acyltransferase 2 (Chlorocebus aethiops, UniProt O77759); test: Inhibition of African green monkey SOAT2 expressed in CHO cells assessed as reduction in neutral lipid synthesis incubated for 6 hrs using [1-14C]oleic acid by thin-layer chromatography; assay type: cell-based; summary of the method: as §2
T2 sequence (O77759 whole entry): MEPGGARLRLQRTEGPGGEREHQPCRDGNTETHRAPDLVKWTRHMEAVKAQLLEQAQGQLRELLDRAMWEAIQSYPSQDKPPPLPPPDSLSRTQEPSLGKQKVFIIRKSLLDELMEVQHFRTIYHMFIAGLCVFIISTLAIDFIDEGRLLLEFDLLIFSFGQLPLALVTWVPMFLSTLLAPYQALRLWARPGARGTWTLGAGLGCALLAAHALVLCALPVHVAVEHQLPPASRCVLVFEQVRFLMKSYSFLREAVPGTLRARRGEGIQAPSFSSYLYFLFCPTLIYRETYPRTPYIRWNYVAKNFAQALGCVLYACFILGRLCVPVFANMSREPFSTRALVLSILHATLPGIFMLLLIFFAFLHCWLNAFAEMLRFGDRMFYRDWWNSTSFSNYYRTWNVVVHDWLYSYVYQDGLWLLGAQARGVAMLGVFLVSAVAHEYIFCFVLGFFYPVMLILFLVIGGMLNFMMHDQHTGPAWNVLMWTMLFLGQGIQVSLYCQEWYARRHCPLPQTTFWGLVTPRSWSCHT

[5] = molecular target: T1, Sterol O-acyltransferase 1; test: Inhibition of African green monkey SOAT1 expressed in CHO cell microsomal fractions assessed as reduction in neutral lipid synthesis incubated for 5 mins using [1-14C]oleoyl-CoA by thin-layer chromatography
[6] = molecular target: T2, Sterol O-acyltransferase 2; test: Inhibition of African green monkey SOAT2 expressed in CHO cell microsomal fractions assessed as reduction in neutral lipid synthesis incubated for 5 mins using [1-14C]oleoyl-CoA by thin-layer chromatography
[7] = system: HeLa; test: Induction of cell killing in human HeLa cells assessed as reduction in cell viability at 1 to 30 uM incubated for 48 hrs by trypan blue dye exclusion method; assay type: functional, cell-based
Summary of the method: (§3)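 HeLa seeded 4 × 10^4 cells/well, cultured overnight, then preincubated 30 min with or without 50 μM Z-VAD-FMK. Compound added at various concentrations for 48 h. Cells stained with 0.8 mg/mL trypan blue; viability from counts of stained (dead) cells. Mean ± SD of quadruplicates.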

[8] = system: HeLa; test: Induction of cell killing in human HeLa cells assessed as reduction in cell viability at 1 to 30 uM incubated for 48 hrs in presence of 50 uM Z-VAD-FMK by trypan blue dye exclusion method; assay type: functional, cell-based; summary of the method: as §3
[9] = system: HeLa; test: Induction of apoptosis in human HeLa cells assessed as induction of caspase-3 activation incubated for 24 hrs using Ac-DEVD-pNA as substrate by spectrophotometry; assay type: functional, cell-based
Summary of the method: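 Exponentially growing HeLa, 2 × 10^6 cells per 60 mm dish, incubated 12 h at 37 °C, then treated 24 h. Cells washed in cold PBS, lysed by three freeze–thaw cycles plus 15 min on ice, and clarified at 15000g. Lysate incubated with Ac-DEVD-pNA, 37 °C, 4 h; p-nitroaniline read at 405 nm. Activity relative to 1% MeOH control; triplicates; tunicamycin positive control.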

Compound	pIC50 [1]	pIC50 [2]	pIC50 [3]	pIC50 [4]	pIC50 [5]	pIC50 [6]	Activity [7]	Activity [8]	Activity [9]
CCCC(=O)N(C)[C@H](C(=O)N1CCC[C@H]1C(=O)N(C)[C@@H](Cc1ccccc1)C(=O)N[C@@H](CC(C)C)C(=O)N(C)[C@H](C(=O)N(C)Cc1nccs1)C(C)C)C(C)C (Butyryl-[NMeV]P[NMeF]L[NMeV]-X1)	4.54	4.52	5.74	5.89	5.74	5.02	–	–	–
CCCC(=O)N(C)[C@H](C(=O)N1CCC[C@H]1C(=O)N(C)[C@@H](Cc1ccccc1)C(=O)N[C@@H](CC(C)C)C(=O)N[C@H](C(=O)N(C)Cc1nccs1)C(C)C)C(C)C (Butyryl-[NMeV]P[NMeF]LV-X1)	5.35	4.72	5.16	5.60	5.17	5.00	Active	inactive	Dose-dependent effect
CCCC(=O)N[C@H](C(=O)N1CCC[C@H]1C(=O)N(C)[C@@H](Cc1ccccc1)C(=O)N[C@@H](CC(C)C)C(=O)N(C)[C@H](C(=O)N(C)Cc1nccs1)C(C)C)C(C)C (Butyryl-VP[NMeF]L[NMeV]-X1)	4.37	< 4.00	< 4.92	5.02	4.96	< 4.49	–	–	–
COc1c([C@H](CC(C)C)OC(C)=O)ccc2c1C(=O)OCc1cc(C)cc(O)c1O2	–	–	5.60	5.82	6.05	5.74	–	–	–
